NTR1 agonist: agonists of human neurotensin receptor NTR1; P30989; NTR1-U2OS beta-arrestin-GFP spot imaging, agonist mode; activation, % at 20 µM; hit rate 0.17% among 330,000; AID 493036;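 active means activation at or above 40% of the spot to cytoplasm intensity ratio, with at least 20 cells analyzed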;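 further: 0% = DMSO without peptide and 100% = 100 nM NTR1 peptide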
MC4R ag barr: human MC4R agonism via beta-arrestin. P32245. U2OS MC4R beta-arrestin complementation, luminescence; percent of melanotan II response, DMSO zero. activation, % at 8.9 µM. hit rate 0.98% among 360,000. AID 540308;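 active means activation above a per-plate cutoff, the mean activation of sample wells on that plate plus 3 SD, cut at about 8% in these data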
TLR9-MyD88 block: blocks human TLR9 binding to MyD88. Q9NR96+Q99836. CHO BLA complementation TLR9-MyD88, CCF4 FRET ratio. inhibition, % at 4.98 µM. hit rate 0.21% among 340,000. AID 504734;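 active means inhibition above the mean over all tested compounds plus 3 SD, cut at about 21% in these data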;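 further: 0% = DMSO only wells and 100% = clavulanate BLA inhibitor control wells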
MC4R antag cAMP: blocks human MC4R cAMP signaling. P32245. MC4R-expressing cells, MTII-stimulated cAMP, LANCE TR-FRET. inhibition, % at 6.5 µM. hit rate 0.48% among 360,000;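 active means inhibition above its plate's cutoff, the mean of tested wells on that plate plus 3 SD, cut at about 29% in these data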;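 further: 0% = Melanotan II alone and 100% = Melanotan II plus saturating MCL0020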
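Material: human MC4R-expressing U2OS cells. Probe or stimulus: Melanotan II challenge. Dosing: 6.5 µM single dose. Times: 30-min compound, 1-h challenge, 1-h detection, room temperature. Technique: TR-FRET with Eu-cAMP and labeled anti-cAMP, 671 nm. Replication: singlicate.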
TLR4-MyD88 BLA: inhibitors of human TLR4-MyD88 binding; HeLa CL3-4 TLR4/MyD88 BLA complementation, FRET ratio; O00206+Q99836; hit rate 0.18% among 200,000; inhibition, % at 8.4 µM; AID 861; in the data active means inhibition above about 25%;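 further: 0% = vehicle and 100% = reference inhibitor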
Target sequence (O00206 whole entry, looked up): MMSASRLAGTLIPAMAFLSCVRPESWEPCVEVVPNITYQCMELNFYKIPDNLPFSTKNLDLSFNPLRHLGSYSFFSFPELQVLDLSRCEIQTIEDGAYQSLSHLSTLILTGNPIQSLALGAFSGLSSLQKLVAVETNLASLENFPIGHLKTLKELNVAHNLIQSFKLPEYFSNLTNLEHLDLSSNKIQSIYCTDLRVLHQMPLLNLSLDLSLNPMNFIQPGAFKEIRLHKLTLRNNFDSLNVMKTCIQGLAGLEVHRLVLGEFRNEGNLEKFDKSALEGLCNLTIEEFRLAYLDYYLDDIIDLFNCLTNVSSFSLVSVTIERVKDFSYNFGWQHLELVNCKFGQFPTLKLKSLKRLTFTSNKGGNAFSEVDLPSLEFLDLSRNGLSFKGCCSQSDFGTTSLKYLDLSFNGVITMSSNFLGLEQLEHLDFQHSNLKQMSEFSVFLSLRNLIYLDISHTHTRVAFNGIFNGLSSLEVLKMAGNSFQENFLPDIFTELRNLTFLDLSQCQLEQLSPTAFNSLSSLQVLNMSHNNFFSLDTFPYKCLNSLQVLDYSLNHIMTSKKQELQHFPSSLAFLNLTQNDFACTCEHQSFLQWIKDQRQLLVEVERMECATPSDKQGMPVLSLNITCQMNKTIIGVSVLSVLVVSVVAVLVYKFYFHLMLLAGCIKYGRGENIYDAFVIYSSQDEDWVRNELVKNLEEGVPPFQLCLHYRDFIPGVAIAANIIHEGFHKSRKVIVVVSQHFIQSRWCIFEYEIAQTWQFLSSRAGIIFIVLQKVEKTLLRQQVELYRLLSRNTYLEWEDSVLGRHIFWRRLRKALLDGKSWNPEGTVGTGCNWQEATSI
Target sequence (Q99836 whole entry, looked up): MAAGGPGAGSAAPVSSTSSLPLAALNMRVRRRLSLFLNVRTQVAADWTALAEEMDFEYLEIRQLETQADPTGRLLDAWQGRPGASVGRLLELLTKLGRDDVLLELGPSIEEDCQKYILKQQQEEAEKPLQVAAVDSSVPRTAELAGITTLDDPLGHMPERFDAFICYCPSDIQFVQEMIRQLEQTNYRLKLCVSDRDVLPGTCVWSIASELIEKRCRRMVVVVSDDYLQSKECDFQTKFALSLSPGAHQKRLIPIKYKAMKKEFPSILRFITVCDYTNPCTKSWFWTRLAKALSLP
NOD2-RIPK2 inh: NOD2-RIPK2 protein interaction inhibition; O43353; CHO BLA complementation NOD2-RIPK2, CCF4 ratio; inhibition, % at 4.98 µM; hit rate 0.38% among 360,000; AID 624267; in the data active means inhibition above about 21%;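 further: 0% = vehicle only and 100% = reference blocker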
MC4R barr ag: human MC4R beta-arrestin agonism confirmation | hit rate 31% among 2,400 | shares compounds with MC4R ag barr | U2OS MC4R beta-arrestin recruitment, luminescence; scaled DMSO 0%, Melanotan II 100% | activation, % at 8.9 µM;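 active means mean activation across replicates above the hit cutoff set in the earlier primary screen, cut at about 8% in these data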
MOR-DOR barr ag: OPRM1-OPRD1 heterodimer agonism counter-screen; shares compounds with MC4R ag barr; U2OS PathHunter beta-arrestin, beta-gal luminescence; percent of deltorphin B response, DMSO zero; activation, % at 9.2 µM; hit rate 5.8% among 2,400; AID 602194;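 active means mean activation across replicates exceeds the hit threshold derived in the earlier primary screen, cut at about 18% in these data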;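 further: 100% = deltorphin B at 0.9 µM final and 0% = DMSO alone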
* marks the source's active call; other numbers are inactive results. This is a sample that favours compounds with a hit; in the whole collection about 1.9% have one here.

`O=C(c1ccc2c(c1)[nH]c(=S)n1c3ccccc3nc21)N1CCN(c2ncccn2)CC1` gave NTR1 agonist -2, MC4R ag barr 2, TLR9-MyD88 block -7, MC4R antag cAMP -5, TLR4-MyD88 BLA 11 and NOD2-RIPK2 inh 3.
`CCOC(=O)c1cccc(C(=O)Nc2nc3ccc(OC)cc3s2)n1` gave NTR1 agonist 2, MC4R ag barr -2, TLR9-MyD88 block -14, MC4R antag cAMP 1, TLR4-MyD88 BLA -2 and NOD2-RIPK2 inh -5.
`CC(=O)COc1cc2c(-c3cc4ccccc4o3)cc(=O)oc2cc1C` gave NTR1 agonist 14, MC4R ag barr 26*, TLR9-MyD88 block 2, MC4R antag cAMP -9, NOD2-RIPK2 inh 5, MC4R barr ag 1 and MOR-DOR barr ag 1.
`O=C(COC(=O)c1n[nH]c2ccccc12)NC(=O)NC12CC3CC(CC(C3)C1)C2` gave NTR1 agonist 8, MC4R ag barr 18*, TLR9-MyD88 block 4, MC4R antag cAMP 2, TLR4-MyD88 BLA 1, NOD2-RIPK2 inh -5, MC4R barr ag 3 and MOR-DOR barr ag 7.
For CC(C)n1c(O)c(/C=C2\C=Nc3ccccc32)sc1=Nc1ccccc1 the results were NTR1 agonist 13, MC4R ag barr 13*, TLR9-MyD88 block 2, MC4R antag cAMP -4, TLR4-MyD88 BLA 18, NOD2-RIPK2 inh -9, MC4R barr ag -2 and MOR-DOR barr ag 3.
Screening CC(C)Oc1cccc(C(=O)NC(=S)Nc2ccc(Cl)c(C(=O)O)c2)c1 returned NTR1 agonist 1, MC4R ag barr -1, TLR9-MyD88 block -4, MC4R antag cAMP 19, TLR4-MyD88 BLA 16 and NOD2-RIPK2 inh 0.
Cc1c(C(=O)Nc2ccc(N3CCOCC3)cc2)oc2ccccc12 was read as NTR1 agonist 2, MC4R ag barr 0, TLR9-MyD88 block 6, MC4R antag cAMP -2, TLR4-MyD88 BLA -3 and NOD2-RIPK2 inh -13.
For CC(C)(C)OC(=O)N1CCC(C(=O)Nc2cccc(C(=O)NC3CC3)c2)CC1 the results were MC4R ag barr 0, TLR9-MyD88 block 2, MC4R antag cAMP 3 and NOD2-RIPK2 inh -14.
For COc1ccc(-c2cc(NC(C)=O)c3ncc(-c4ccccc4)n3c2)c(OC)c1 the results were MC4R ag barr 32*, MC4R antag cAMP 9, NOD2-RIPK2 inh 8, MC4R barr ag 37* and MOR-DOR barr ag 2.
`Cc1ccc2c(c1)[C@H]1[C@H](CO2)[C@H](c2ccccc2)[C@]2(C)C(=O)N(Cc3ccc(F)cc3)CC(=O)N12` gave NTR1 agonist 6, MC4R ag barr 0, TLR9-MyD88 block -8, MC4R antag cAMP 6 and NOD2-RIPK2 inh 6.
For CN(C)CCN(C(=O)/C=C/c1cccs1)c1nc2ccc(Br)cc2s1 the results were NTR1 agonist -1, MC4R ag barr 31*, TLR9-MyD88 block 4, MC4R antag cAMP 4, NOD2-RIPK2 inh 18, MC4R barr ag 12* and MOR-DOR barr ag 6.
Screening Oc1ccccc1N=Cc1c(O)ccc2oc3c(c12)CCCC3 returned NTR1 agonist 4, MC4R ag barr 14*, TLR9-MyD88 block 4, MC4R antag cAMP 2, NOD2-RIPK2 inh 0, MC4R barr ag 8.3* and MOR-DOR barr ag 10.
Cc1ccsc1/C=N/Nc1nc2ccccc2s1 was read as NTR1 agonist 25, MC4R ag barr 9.9*, TLR9-MyD88 block 5, MC4R antag cAMP -6, TLR4-MyD88 BLA -11, NOD2-RIPK2 inh 4, MC4R barr ag -1 and MOR-DOR barr ag 6.
CC(C)(C)NC(=O)CN(Cc1ccc2c(c1)OCO2)C(=O)CCC(=O)Nc1nccs1 was read as NTR1 agonist -1, MC4R ag barr 2, TLR9-MyD88 block -1, MC4R antag cAMP 8, TLR4-MyD88 BLA 1 and NOD2-RIPK2 inh 5.
